The results in this text go back to the RNAGym collection of RNA variant scans (doi:10.1126/science.aae0568).

The chains are these.
B1: tRNA (parent)
chain: GUUCCGUUGGCGUAAUGGUAACGCGUCUCCCUCCUAAGGAGAAGACUGCGGGUUCGAGUCCCGUACGGAACG

This sample holds only a part of the variants without activity. Bounds are passed on as bounds.

The variants in the series derive from B1. The series is described as follows: yeast fitness relative to wild type (ratio to wild type); higher = fitter; tRNA-Arg(CCU), competitive growth, 37 C, YPD. In short, it runs like this: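 Genotype frequency changes were the basis for Darwinian fitness relative to wild type. The frequencies came from 100-nucleotide paired-end sequencing of gene amplicons from the start population and each end population of pooled yeast strains with tRNA-Arg(CCU) gene variants at the native locus. Competition ran in YPD at 37°C for 24 hours in six replicates, genotypes needed ≥ 100 starting reads, and estimates < 0.5 were set to 0.5.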
For the variant GUUCCGUUGGCGUAAUGAUAACGCGUCUCCCUCCUAAGGAGAAGAUUGCUGGUUCGAGUGCCGUACGGAGCG [G18A C46U G50U C60G A70G], the yeast fitness is at most 0.5. On to GUUCCGUUGGCGUAAUGAUAACGCGUCUCUCUCCUAAGGGGAAGAUUGCGGGUUCGAGUCCCGUACGGAACG [G18A C30U A40G C46U], for which the yeast fitness is at most 0.5. The figure for GUUCCGUUGGCGUAAUGAUAACGCGUCUCCCUUCUAAGGAGAAGACUGCGGGUUCGGGUCCCGUACGGAACG [G18A C33U A57G] is at most 0.5; for GUUCCGUUGGCGUAAUGAUAACGCGUCUCCUUCCUAAGGAGAAGACUGCGGGUUCGAGUCCCGUACGGAUCG [G18A C31U A70U] it is 0.656; for GUUCCGUUGGCGUAAUGAUAACGCGUCUCCUUCCUAAGGAGAAGACUGCGGGUUCGAGUCCCGUACGGAGCG [G18A C31U A70G] it is 0.726. For the variant GUUCCGUUGGCGUAAUGAUAACGCGUCUCCCUCCUAAGGAGAAGACUGCGGGUUUGAGUCCCGUACGGAACG [G18A C55U], the yeast fitness came to 0.554.

Regarding GUUCCGUUGGCGUAAUGAUAACGCGUCUCCCUCCUAAGGAGAAGACUGCGGGUUGGAGUCCCGUACGGAACG [G18A C55G], the yeast fitness is 0.554. As to GUUCCGUUGGCGUAAUGAUAACGCGUCUCUCUCCUAAGGAGAAGACGGCGGGUUCGAGUCCCGUACGGAACG [G18A C30U U47G], the yeast fitness was at most 0.5.

On to GUUCCGUUGGCGUAAUGAUAACGCGUCUCCGUCCUAAGGAGAAGACCGCGGGUUCGAGUCCCGUACGGAACG [G18A C31G U47C], for which the yeast fitness was at most 0.5. To GUUCCGUUGGCGUAAUGAUAACGCGUCUCCUUCCUAAGGAAAAGACUGCGGGUUCGAGUCCCGUACGGAACG [G18A C31U G41A] belongs 0.647. The figure for GUUCCGUUGGCGUAAUGAUAACGCGUCUCCCUCCUAAGGAGAAGAAUGCGGGUUCGAGUCCCCUACGGAACG [G18A C46A G63C] is 0.604; for GUUCCGUUGGCGUAAUGAUAACGCGUCUCCCUCCUAAGGAGAAGACUGUGGGUUCGAGUCCCGUACGGAACG [G18A C49U] it is 0.892; for GUUCCGUUGGCGUAAUGAUAACGCGUCUUCCUCCUAAGGAGAAGACUGCGGGUUCGAGUCCCGUACGGAACG [G18A C29U] it is 0.813. To GUUCCGUUGGCGUAAUGAUAACGCGUCUCCCUCUUGAGGAGAAGACUGCGGGUUCGAGUCCCGUACGGAACG [G18A C34U A36G] belongs 0.525. GUUCCGUUGGCGUAAUGAUAACGCGUCUCCCUCCUAAGGAGAUGACUGCGGGUUCGAGUCCCGUACGGAACG [G18A A43U]: the yeast fitness was 0.637. The figure for GUUCCGUUGGCGUAAUGAUAACGCGUCUCACACCGAAGGAGAAGACUGCGGGUUCGAGUCCCGUACGGAACG [G18A C30A U32A U35G] is at most 0.5. The figure for GUUCCGUUGGCGUAAUGAUAACGCGUCUCCCUCCUAAGGAGAAGCCUGUGGGUUCGAGUCCCGUACGGAACG [G18A A45C C49U] is 0.667.

As for GUUCCGUUGGCGUAAUGAUAAAGCGUCCCCCUCCUAAGGCGAAGACUGCGGGUUCGAGUCCCGUACGGAACG [G18A C22A U28C A40C], the yeast fitness is at most 0.5. To GUUCCGUUGGCGUAAUGAUAACGCGUCUCCCUCCUAAGGAGAAGACUGCGGGUUCGAGUCCGGUACGCAACG [G18A C62G G68C] belongs at most 0.5; to GUUCCGUUGGCGUAAUGAUAACGCGUAUCCCUCCUAAGGAGAAGACUGCGGGUUCGAGUCCCGUACGGAACG [G18A C27A], 0.726.

Consider GUUCCGUUGGCGUAAUGAUAACGCGUCUCUCUCCUAAGGAGAAGACUGCGGGUUAGAGUCCCGUACGGAACG [G18A C30U C55A], for which the yeast fitness turned out to be 0.592. Regarding GUUCCGUUGGCGUAAUGAUAACGCGUAUCCCUCCUAAGGAGAAGACUGCGGGUUCGAGUCCCGUACGCAACG [G18A C27A G68C], the yeast fitness was at most 0.5. As to GUUCCGUUGGCGUAAUGAUAACGCGUCUCCCUCCUAAGGAGGAGACUGCGGGUUCGAGUCCCGUACGGAACG [G18A A42G], the yeast fitness was 0.692.

Consider GUUCCGUUGGCGUAAUGAUAACGCGUCUCCCUCCUAAGGAGAAGAUUGCGGGUUCGAGCCCCGUACGAAACG [G18A C46U U59C G68A], for which the yeast fitness was 0.53.

With GUUCCGUUGGCGUAAUGAUAACGCGUCUCCCUCCUAAGGAGAAGACUGCGGGUUCGAGUCCAGUACGGAACG [G18A C62A], the yeast fitness was found to be 0.513.

Turning to GUUCCGUUGGCGUAAUGAUAACGCGUCUCGCUCCUAAGGAGAAGACUGCGGGUUCGAGUCCCGUACGGAACG [G18A C30G], the yeast fitness was at most 0.5.

Regarding GUUCCGUUGGCGUAAUGAUAACGCGUCUCCCUCUUAAGGAGAAGACUGCGGGUUCGAGUCCCGUACGGAACG [G18A C34U], the yeast fitness is at most 0.5. With GUUCCGUUGGCGUAAUGAUAACGGGUCUCCCUCCUAACGAGAAGACUGCGGGUUCGAGUCCCGUACGGAACG [G18A C24G G38C], the yeast fitness was found to be 0.724.

Consider GUUCCGUUGGCGUAAUGAUAACGCGUUUCCCUCCUAGGGAGAAGACUGCGGGUUCGAGUCCCGUACGGACCG [G18A C27U A37G A70C], for which the yeast fitness was at most 0.5.

For GUUCCGUUGGCGUAAUGAUAACGCGUCUCCCUCUUAAGGGGAAGACCGCGGGUUCGAGUCCCGUACGGAACG [G18A C34U A40G U47C], the yeast fitness is at most 0.5. The figure for GUUCCGUUGGCGUAAUGAUAACGCGUCUCCCUCCUAAGGAGAAGACUGAGGGUUCGAGUCCCGUUCGGAACG [G18A C49A A65U] is 0.558. The figure for GUUCCGUUGGCGUAAUGAUAACGCGUCUCUCUCCUAAGGUGAACACUGCGGGUUCGAGUCCCGUACGGAACG [G18A C30U A40U G44C] is at most 0.5. On to GUUCCGUUGGCGUAAUGAUAACGCGUCUCCCUCCUAAGGCGAAGACGGCGGGUUCGAGUCCCGUCCGGAACG [G18A A40C U47G A65C], for which the yeast fitness was at most 0.5. The figure for GUUCCGUUGGCGUAAUGAUAACGCGUCUCCCUCCUAAGGAGCAGACUGCGGGUUCGAGUCACGUACGGAACG [G18A A42C C61A] is at most 0.5; for GUUCCGUUGGCGUAAUGAUAACGCGUCUCCCUCCUAAGGUGUAGACUGCGGGUUCGAGUCCCGUCCGGAACG [G18A A40U A42U A65C] it is 0.534; for GUUCCGUUGGCGUAAUGAUAACGCGUCUCCCUCCUAAGGAGAAGAUUGUGGGUUCGAGCCCCGUACGAAACG [G18A C46U C49U U59C G68A] it is at most 0.5. In the case of GUUCCGUUGGCGUAAUGAUAACGCGUCUCCCUCCUAAGGAGAAGACUGCGGGUUCGUCUCCCGUACGGAACG [G18A A57U G58C], the yeast fitness is at most 0.5.

In the case of GUUCCGUUGGCGUAAUGAUAACGCGUCUUUCUCCUAAGGAGAAGACUGCGGGUUCGGGUCCCGUACGGAACG [G18A C29U C30U A57G], the yeast fitness is at most 0.5.
